SR-BI DiI inh = inhibitors of mouse SR-BI mediated HDL lipid uptake. Q61009. inhibition, % at 12.5 µM. ldlA[mSR-BI] CHO cells, DiI-HDL uptake fluorescence, 3 h. actives 0.96% (n = 320,000). AID 488896;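 active means mean replicate inhibition of at least 70% and a set share of replicates each scoring 70 or more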
Lipid droplet = hepatic lipid droplet formation modulation; AML12 mouse hepatocytes, oleate lipid droplets, BODIPY imaging; inhibition, % at 6.5 µM; actives 0.4% (n = 240,000); AID 1656;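 active means lipid droplet intensity inhibited by at least 50%, with more than 500 cells counted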
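Material: mouse AML12 hepatocyte cell line, fixed after treatment; Timing: compound with oleate, overnight; Technique: high-content imaging of BODIPY-stained droplets and DAPI nuclei; Probe or stimulus: oleate, 100 µM final; Dosing: compound at 6.5 µM only.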
SR-BI uptake up = enhances SR-BI lipid uptake from DiI-HDL; CHO ldlA[mSR-BI] cells, DiI-HDL uptake fluorescence, 3 h; 100 = double the neutral-control signal; activation, % at 12.5 µM; actives 0.096% (n = 320,000); AID 504775;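 active means mean replicate activation of at least 60% and every replicate at or above 60%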
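Material: SR-BI-overexpressing, LDLR-lacking CHO cells | Dosing: Single compound concentration, delivered by pin transfer | Probe or stimulus: Labelled HDL, 10 µg/mL | Signal: Bottom-read cell fluorescence after medium removal, ex 550/em 595 nm | Schedule: 3 h, 37 °C | Evaluation: HDL uptake via cellular fluorescence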
SMARCA2 act = increases SMARCA2 function in MMTV reporter cells; MG213 cells, MMTV-luciferase reporter, dexamethasone, overnight; activation, % at 9.1 µM; actives 1% (n = 370,000); AID 652017; in the data active means activation above about 7.8%
Yeast superoxide = caloric restriction mimetics inhibiting age-related superoxide in yeast | S. cerevisiae aged cells, superoxide DHE fluorescence; active compounds read low | superoxide response (% of plate mean), % at 10 µM | actives 0.18% (n = 330,000) | AID 2690;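 active means superoxide response under a set limit, about three screen SD below normal, cut at about 65% in these data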;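 further: yeast aged for seven days with compound at 30 °C before DHE staining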
AHR activator = activates the human aryl hydrocarbon receptor | P35869 | AHR-responsive luciferase reporter cells, luminescence | activation, % at 5 µM | actives 2.5% (n = 320,000); in the data active means activation above about 47%
Target sequence (P35869 whole entry, looked up): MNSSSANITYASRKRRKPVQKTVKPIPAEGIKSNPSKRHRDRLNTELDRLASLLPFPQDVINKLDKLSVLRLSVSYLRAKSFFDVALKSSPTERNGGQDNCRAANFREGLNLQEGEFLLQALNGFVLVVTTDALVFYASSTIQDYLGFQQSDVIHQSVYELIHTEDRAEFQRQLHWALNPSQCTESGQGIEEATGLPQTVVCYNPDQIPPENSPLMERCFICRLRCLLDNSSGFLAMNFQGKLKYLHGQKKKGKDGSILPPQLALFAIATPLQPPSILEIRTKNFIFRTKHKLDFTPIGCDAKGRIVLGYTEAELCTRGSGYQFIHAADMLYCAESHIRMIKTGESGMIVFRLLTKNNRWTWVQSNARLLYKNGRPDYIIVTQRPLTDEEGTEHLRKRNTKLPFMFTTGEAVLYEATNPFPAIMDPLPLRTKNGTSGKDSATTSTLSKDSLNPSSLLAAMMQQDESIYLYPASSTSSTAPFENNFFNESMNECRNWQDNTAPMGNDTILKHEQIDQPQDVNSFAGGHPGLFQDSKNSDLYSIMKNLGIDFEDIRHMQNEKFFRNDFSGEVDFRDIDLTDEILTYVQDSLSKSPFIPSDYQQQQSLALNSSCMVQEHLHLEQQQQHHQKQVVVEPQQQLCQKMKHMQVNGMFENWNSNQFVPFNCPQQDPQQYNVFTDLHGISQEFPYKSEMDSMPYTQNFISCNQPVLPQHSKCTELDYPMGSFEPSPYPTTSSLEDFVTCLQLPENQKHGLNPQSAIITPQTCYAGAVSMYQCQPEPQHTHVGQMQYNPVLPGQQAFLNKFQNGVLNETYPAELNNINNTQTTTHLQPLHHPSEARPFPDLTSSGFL
Lipid drop inh = confirmation of inhibitors of hepatic lipid droplet formation | actives 65% (n = 870) | AML12 mouse hepatocytes, BODIPY lipid droplet imaging; droplets induced with 100 µM oleic acid | shares compounds with Lipid droplet | inhibition, % at 5.2 µM | AID 463183;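 active means inhibition of lipid droplet metric at least 50%, with more than 300 cells in each of four replicates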
AML12 cytotox = counter-screen for cytotoxicity in AML12 mouse hepatocytes; actives 3% (n = 870); AID 463200; shares compounds with Lipid droplet; DAPI nuclear morphology cytotoxicity imaging; active compounds read high; cells fed 100 µM oleate overnight; z-score at 5 µM; in the data active means z-score above about 6.3;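 further: compound exposure lasted overnight at 37 °C before fixation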
AML12 tox conf = AML12 hepatocyte cytotoxicity, confirmed; shares compounds with Lipid droplet; AML12 mouse hepatocyte viability, ATP luminescence; cells loaded with 100 µM oleic acid; cytotoxicity, % at 50 µM; 530 tested, under 10 active;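 active means cytotoxicity above 50% in each of four replicates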;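 further: compound exposure lasted overnight at 37 °C before the ATP read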
Superoxide pick = yeast aging superoxide inhibition, cherry pick confirmation | S. cerevisiae aging, superoxide DHE fluorescence; active compounds read low | superoxide response (% of plate), % at 10 µM | AID 434994 | shares compounds with Yeast superoxide | actives 1% (n = 850);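 active means superoxide signal below 65% of the plate average of sample wells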;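 further: cells aged with compound for 7 days at 30 degrees C before staining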
DHE fluor count = DHE fluorescence interference, counter-screen artifact | shares compounds with Yeast superoxide | S. cerevisiae BY4741, flow cytometry; active compounds read low | fluorescence response, % at 10 µM | AID 435000 | 850 tested, under 10 active;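 active means fluorescence response below 15%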;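 further: lower means stronger quenching of DHE signal or ROS scavenging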
AHR act confirm = confirmation of human aryl hydrocarbon receptor activators; shares compounds with AHR activator; human cells, AHR-responsive luciferase reporter, luminescence; activation, % at 9 µM; actives 87% (n = 2,300); AID 2845; in the data active means activation above about 49%;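 further: HepG2 hepatoma cells carrying a DRE-driven firefly luciferase reporter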
PXR act counter = activates human PXR in AHR activator counter-screen; shares compounds with AHR activator; cell-based PXR reporter, luciferase luminescence; activation, % at 11.6 µM; actives 88% (n = 2,300); in the data active means activation above about 11%;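 further: human hepatoma DPX-2 cells expressing full-length human PXR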
Hits are given with their value; 0 = inactive; ? = inconclusive; - = no result given. Only some compounds are listed: those with a hit (about 4.3% of all), similar ones and a draw of the others.

SMILES	SR-BI DiI inh	Lipid droplet	SR-BI uptake up	SMARCA2 act	Yeast superoxide	AHR activator	Lipid drop inh	AML12 cytotox	AML12 tox conf	others
CC(C)(C)OC(=O)NCc1cc2c(cc1/C=C/S(=O)(=O)NCc1ccc(F)cc1)OCO2	-	-	-	0	-	-	-	-	-
Cc1ccc(F)cc1C(=O)N1CCCC(c2nc(-c3cccs3)no2)C1 (configuration not stated)	-	-	-	0	-	-	-	-	-
O=S1(=O)N[C@@H](Cc2ccccc2)COc2cccc(N3CCCC3)c21	-	-	-	0	-	-	-	-	-
COc1ccc(F)cc1S(=O)(=O)Nc1ccc(C)cc1	-	0	-	0	0	0	-	-	-	Superoxide pick=0;DHE fluor count=0
CCC(C)NCCOc1ccc(C(C)(C)c2ccccc2)cc1 (configuration not stated)	0	51	0	0	0	0	0	0	-
CCOC(=O)Nc1ccc2c(c1)[C@@]1(CC(=O)N(CC(C)C)C1c1ccccc1)C(=O)N2C (some centres not stated)	-	-	-	0	-	-	-	-	-
Cc1ccc(-n2nc3c(=O)n(C(C)C(=O)NCCC4=CCCCC4)nc(C)c3c2C)cc1 (configuration not stated)	0	58	0	0	0	0	83	0	0
Cc1[nH]c2ccccc2c1/C=N/Nc1nc(Nc2ccc(F)cc2)nc(N2CCOCC2)n1	0	60.9	0	0	0	0	?	108	-
Cc1ccc2[nH]cc(CCNC(=O)c3ccc4c(c3)OCO4)c2c1	0	0	0	0	0	0	-	-	-
CCOC(=O)[C@]12CCCC=C1N(Cc1ccc(OC)cc1)C(=O)[C@@H]2CC(=O)NCCCCc1ccccc1	-	-	-	0	-	-	-	-	-
Cc1cc(-n2cnnn2)cc(C)c1S(=O)(=O)NCCOc1ccccc1	0	61.2	0	0	0	0	0	0	-
c1cc2c3c(cccc3c1)NC1(CCC3(CC1)Nc1cccc4cccc(c14)N3)N2	0	51.2	0	0	0	48.9	0	0	-
COc1ccc2oc(C(=O)Nc3nc(C)cs3)c(C)c2c1	0	-	0	0	0	0	-	-	-
COc1ccc(C(=O)N2CCN(c3cccc(Cl)c3)CC2)c(OC)c1	0	0	0	0	0	0	-	-	-	Superoxide pick=0;DHE fluor count=0
CCOc1ccc(-n2c(SCC(=O)c3ccc4ccccc4c3)nnc2-c2cccc(Cl)c2)cc1	-	-	-	0	-	-	-	-	-
COC(=O)c1cc(NC(=O)c2cccnc2)cc(C(=O)OC)c1	0	0	0	0	0	0	-	-	-
COC(=O)/C(=C/c1ccc2c(c1)c1ccccc1n2C)NC(=O)c1ccccc1	0	83.4	0	0	0	82.1	79.8	0	0	AHR act confirm=104.4;PXR act counter=96.7
COc1cccc(CNC(=O)[C@H]2CCCN2C(=O)[C@H]2CCCN2S(=O)(=O)c2cccc(C)c2)c1	-	-	-	0	-	-	-	-	-
Cc1cc(=O)oc2cc(OCC(=O)NCCCN3CCCC3=O)ccc12	0	51.8	0	0	0	0	0	0	-
Cc1ccc(C(=O)NCCNC(=O)c2ccc(C)nc2)cc1	0	56.1	0	0	0	0	90.9	0	0
COc1ccccc1NS(=O)(=O)c1cccc(C(=O)N/N=C(/C)c2ccc(-n3ccnc3)cc2)c1	0	-	?	0	-	-	-	-	-
COc1ccc(CCNC(=O)c2cc(-c3ccccc3)c(N3CCOCC3)s2)c(OC)c1OC	0	96	0	0	0	0	107	0	0
O=C(Oc1cccc(/C=N/Nc2nc(Nc3ccccc3)nc(N3CCOCC3)n2)c1)c1ccco1	0	119.9	0	0	0	0	0	13.3	-
C=CCN1C(=O)/C(=C\C=C2\N(C)c3ccccc3C2(C)C)SC1=S	0	91.3	0	0	57.1	0	107.1	0	0	Superoxide pick=0;DHE fluor count=0
Cc1cc2c(cc1S(=O)(=O)Nc1c(C)cccc1C)n(C)c(=O)c(=O)n2C	0	71.2	0	0	0	0	92.4	0	0
SMILES	SR-BI DiI inh	Lipid droplet	SR-BI uptake up	SMARCA2 act	Yeast superoxide	AHR activator	Lipid drop inh	AML12 cytotox	AML12 tox conf	others
N/C(=N\c1nc2c(c(=O)[nH]1)CCCC2)Nc1ccc(Oc2ccccc2)cc1	0	61.1	0	0	0	0	0	0	-
CCOc1ccc(CCNC(=O)COC(=O)c2cc(OC)c(OC)c(OC)c2)cc1OCC	-	75	-	0	0	0	109	0	0
COc1ccc(-c2cccc3c4c([nH]c23)[C@@H]2C[C@H]3[C@@H](C(=O)N2CC4)[C@H](C)ON3C)cc1	-	-	-	0	-	-	-	-	-
COC(=O)C1=C(C)N(C)C(=NCC2CC2)NC1c1ccccc1 (configuration not stated)	-	-	-	0	-	-	-	-	-
COc1ccc(C(=O)Nc2ccc(NC(=O)c3cccc(OC)c3)cn2)cc1	0	0	0	0	0	0	-	-	-
Nc1ncnc(N)c1NC(=O)c1ccccc1	-	-	-	0	-	-	-	-	-
COc1cccc(CNC(=O)CCNC(=O)C2CCN(S(=O)(=O)c3ccccc3)CC2)c1	0	59.6	0	0	0	0	81.3	0	0
COc1ccc(C(=O)Nc2sc3c(c2C(=O)NCc2ccco2)CCCC3)cc1OC	-	69	-	0	0	0	105	0	0
COc1cccc(/C=C2\CC3(OC(=O)c4ccccc4)CCCN2C3)c1 (configuration not stated)	-	-	-	0	-	-	-	-	-
Cc1nn(C)cc1NC(=O)c1cc2nc(-c3ccco3)cc(C(F)(F)F)n2n1	0	0	0	0	0	0	-	-	-
Cc1c(C(=O)OCC(C)C)[nH]c2c1C(=O)CC(c1ccco1)C2 (configuration not stated)	0	?	0	0	0	0	-	-	-
CCOc1ccc(C(=O)OCC(=O)Nc2ccc(SC(F)F)cc2)cc1OCC	0	51	0	0	0	0	72	0	-

Source: PubChem BioAssay (several laboratories)
